Source: publication PMC7474130 (Journal of Pharmaceutical Analysis, 2020)
Like-named read-outs stand apart in the source and are kept apart here.

Tests used:
[1] = Stability of analytes in rat plasma under different storage conditions; type: in vitro ADME
Summary of the method: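 Blank rat plasma spiked at three QC concentrations, five replicates each. Plasma (100 μL) was precipitated with three volumes of acetonitrile plus IS, vortexed 5 min, centrifuged at 13,000 × g for 10 min at 4 °C, then dried under nitrogen. It was reconstituted in initial mobile phase and re-centrifuged. Extracts were held in the auto-sampler at 4 °C, then 3 μL injected. Quantitation used analyte/IS peak-area ratios on a 1/concentration2-weighted linear calibration.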

[2] = type: in vivo, Male Sprague-Dawley (SD) rats; conditions: for Cmax / half-life: male, Sprague-Dawley, rat, po, 6.8 g/kg
Summary of the method: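 Untreated male SD rats (220 ± 20 g; six) were housed at 25 ± 3 °C and 45 ± 5% humidity with free access to food and water. Plasma was analysed by UHPLC-Q-Orbitrap-MS (IS, 1/concentration2-weighted calibration), with non-compartmental analysis.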

[3] = type: in vivo, Male Sprague-Dawley (SD) rats; conditions: plasma; for AUC0-t / AUC0-∞: IM rats, oral ZSS aqueous extract 6.8 g/kg, mean ± SD, n = 6; for Cmax / Tmax / half-life: male, Sprague-Dawley, rat, po, 6.8 g/kg
Summary of the method: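 Male SD rats (220 ± 20 g) made insomniac with PCPA 400 mg/kg i.p. daily for three days (suspended in 0.5% CMC-Na); six rats. Plasma (3500 × g, 10 min, 4 °C) was held at −80 °C. Analysis used UHPLC-Q-Orbitrap-MS with internal standards and non-compartmental parameters.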

[4] = extracted plasma QC samples, 4 °C for 12 h (auto-sampler), high QC level
[5] = extracted plasma QC samples, 4 °C for 12 h (auto-sampler), low QC level
[6] = extracted plasma QC samples, 4 °C for 12 h (auto-sampler), middle QC level
[7] = rat plasma, Frozen for 30 days (−80 °C), high QC level
[8] = rat plasma, Frozen for 30 days (−80 °C), low QC level
[9] = rat plasma, Frozen for 30 days (−80 °C), middle QC level
[10] = rat plasma, Three freeze-thaw cycles, high QC level
[11] = rat plasma, Three freeze-thaw cycles, low QC level
[12] = rat plasma, Three freeze-thaw cycles, middle QC level
[13] = NC rats, oral ZSS aqueous extract 6.8 g/kg, plasma, mean ± SD, n = 6

| SMILES | Stability, Accuracy (RE, %) [1, 4] [%] | Stability, Accuracy (RE, %) [1, 5] [%] | Stability, Accuracy (RE, %) [1, 6] [%] | Stability, Accuracy (RE, %) [1, 7] [%] | Stability, Accuracy (RE, %) [1, 8] [%] | Stability, Accuracy (RE, %) [1, 9] [%] | Stability, Accuracy (RE, %) [1, 10] [%] | Stability, Accuracy (RE, %) [1, 11] [%] | Stability, Accuracy (RE, %) [1, 12] [%] | AUC0-t [2, 13] [μg/L･h] | AUC0-∞ [2, 13] [μg/L･h] | Cmax ([2]; plasma) [ng/mL] | half-life ([2]; plasma) [min] | AUC0-t [3] [μg/L･h] | AUC0-∞ [3] [μg/L･h] | Cmax [3] [ng/mL] | Tmax [3] [min] | half-life [3] [min] | further results |
| --- | --- | --- | --- | --- | --- | --- | --- | --- | --- | --- | --- | --- | --- | --- | --- | --- | --- | --- | --- |
| COc1cc2c(cc1O)C(Cc1ccc(O)cc1)NCC2 (stereo not drawn) [Coclaurine, coclaurine] | 7.71 | 14.88 | 3.35 | −1.99 | 14.76 | 9.58 | 8.75 | 11.85 | 9.48 | 1.08 ± 0.30 | 1.13 ± 0.27 | 1.98 ± 0.82 | 27 ± 10.2 | 0.91 ± 0.26 | 0.93 ± 0.28 | 2.48 ± 0.98 | 13.8 ± 5.4 | 24.6 ± 16.8 | Tmax [2, 13]: 16.2 ± 5.4 min |
| COc1ccc2c(c1O)-c1c(O)c(OC)cc3c1[C@H](C2)[N+](C)(C)CC3 [Magnoflorine, magnoflorine] | 11.25 | −4.56 | −11.99 | 9.01 | −14.77 | 0.05 | 8.06 | −5.49 | 5.31 | 54.56 ± 21.90 | 69.51 ± 28.52 | 40.6 ± 12.7 | 190 ± 118 | 45.13 ± 24.46 | 51.87 ± 23.75 | 35.1 ± 13.7 | 12 ± 4.2 | 161 ± 76.8 | – |
| COc1cc2oc(-c3ccc(O)cc3)cc(=O)c2c(O)c1[C@@H]1O[C@H](CO)[C@@H](O)[C@H](O)[C@H]1O [swertisin] | – | – | – | – | – | – | – | – | – | – | – | – | – | – | – | – | – | – | concentration in rat plasma ([2]; after oral administration of ZSS aqueous extract): too low for detection; content in bile and feces ([2]; after oral administration of ZSS aqueous extract, data not open): high content |
